Test results as given in the EternaBench riboswitch data.

Test system: MS2 coat protein
Assay: apparent Kd, MS2 coat protein; higher = weaker binding; RNA-MaP array; FMN 200 µM where present
In short: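 Stalled E. coli RNA polymerase transcribed the designs on Illumina sequencing-chip clusters. SNAP-549-labelled MS2 coat protein was titrated from 0.7 or 1.5 nM, doubling to 3 µM, without and then with constant ligand, in 100 mM Tris-HCl pH 7.5, 80 mM KCl, 4 mM MgCl2, BSA, DTT, yeast tRNA and Tween-20. Per-cluster binding curves were fitted to green signal normalised to red-channel RNA signal and control-cluster median Fmax. The apparent Kd is the median of the filtered fits.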

[1] = designed as: ON switch for flavin mononucleotide, no ligand
[2] = ligand present: flavin mononucleotide, designed as: ON switch for flavin mononucleotide
[3] = designed as: OFF switch for flavin mononucleotide, no ligand
[4] = ligand present: flavin mononucleotide, designed as: OFF switch for flavin mononucleotide

Row | Sequence | apparent Kd [1] [nM] | apparent Kd [2] [nM] | apparent Kd [3] [nM] | apparent Kd [4] [nM]
1 | CGCGAAAACAUAGGAUAUUGAUACAUGAGGAUCACCCAUGUCAACCAUGAAGCUCGAAUUGUUGACAAGAAGGAUGAGGUCGCG | 77.1 | 57.2 | – | –
2 | GUUACAUGAGGAUCACCCAUGUAUGUGUGGGAGUAAGUGUCUUAGGAUAUCUAUUAUUUAAUGUAAGAGAAGGAAGAUUGUUGU | 113 | 124 | – | –
3 | CCGAGCUUGGCAGGAUAUAGACUCGAAGUUGAUCCCGCCGGUGGAGACAUGAGGAUCACCCAUGUCUAGAAGGGCCAGUCGAAA | – | – | 11.7 | 36
4 | GCGUAUUUAAGAUUUAUAAAACAGUCAGAAGGUGAUAAGACGACAUGAGGAUCACCCAUGUAAUUCAAGGAUAUGAAAAUGCGC | 48.6 | 22.1 | – | –
5 | GGUUAAUAUCGAGGAUAUGUCUAGACACAUGAGGAUCACCCAUGUAUGUGUAUAGAAGGCGAUAUUAACAGCAUGUUACAUGCG | 38.8 | 16.4 | – | –
6 | ACCUAUGAGGAGGAUAUACGGUGCGAAAGGAAGGUAGAAGGCUUCACAUGAGGAUCACCCAUGUCUAUAAGCGA | – | – | 30.9 | 29.5
7 | GUGCACACUCGAGGAUAUCGGAGAGUACUCCUUCGAGAAGGCGAUUCGUGCCGUGUUAUUCUGGACAUGAGGAUCACCCAUGUG | 125 | 39.9 | – | –
8 | AAGAGGCGAGGAUAUACAUGAGGAUCACCCAUGUAAUCCGGAUAAGGAAGCAUGUCGUGUAGAAGGUGCCAUGA | – | – | 20.7 | 19.2
9 | CUUUUGUGAGGAUAUUAGUAGUAAACAAACAAAAUUAUUACUGAGAAGGCACAUGAGGAUCACCCAUGUUCCUC | – | – | 39.7 | 637
10 | CGCUAAUAAUUAAUAUUAAUUGUACAGGAUAUGUAACAUGAGGAUCACCCAUGUAUUGGGUUUAAACAGAAGGGUAUAUUAGCG | – | – | 387 | 92.4
11 | AAUAUGUUGCAGAAGGCCAUGGUGUGGUAGUGCCUCAUGACAUGAGGAUCACCCAUGUCUGUGAUGGAGGAUAUGCAAUAUAUU | – | – | 67.2 | 152
12 | AUAAUGAGUCAAGGAUAUCCGAGCUGAAUGCUAGGAGAAGGUGACAUGAGGAUCACCCAUGUCUCUCCGAGCAUGGUAUUCUCA | – | – | 28.6 | 33.6
13 | UUUAUGUCAGGAUAUGAUUAGAUCUACUUUUGUAGAUCUAAUCAGAAGGGACAUGAGGAUCACCCAUGUUUUUU | – | – | 44.8 | 252
14 | GUACCUUAUGAGAAGGCGAUCAUGAAACAUGAUCGAGGAUAUCAUGUAAACAUGAGGAUCACCCAUGUAUGGGUAUUAUGGUAA | 31.8 | 10.2 | – | –
15 | UUGGACGUCGUAGGAUAUGUAGGAUAUUCCUACAUGAGGAUCACCCAUGUUGACAUGGAAGAAGGACAGAACGACGAUGUCCAU | 172 | 6.07 | – | –
16 | ACCAGGGAUUCAGGAUAUAUUAGCCGAGGCCGCGUAGAAGGGAAAUCCUGACAUGAGGAUCACCCAUGUCGACCCGCCUUCCAA | 43.3 | 41.9 | – | –
17 | AACUGCUGCGUUGUGAUUUCUCCACAUGAGGAUCACCCAUGUCAGGAUAUCUUACCUAGCGGACAAGAGAAGGGACAUGACGGU | – | – | 348 | 129
18 | AGCUGUGGCCGAGGAUAUCUGAAACUCAAAACCGAAAUAUAAUCGGACAUGAGGAUCACCCAUGUAGAGAAGGCGGUCUCAGCA | – | – | 165 | 307
19 | CGGAUGUGAGGAUAUACAUGAGGAUCACCCAUGUGAGCCAGCUAGCUGACUGGCUCGUGUAGAAGGCACGUCUG | – | – | 15.5 | 28.9
20 | GCGUGACAUGAGGAUCACCCAUGUGAGGAUAUCUGGACACUCUUUAUUUUAGAUGUCCAGAGAAGGCACAUGCU | – | – | 238 | 126
21 | GACAGACAUGAGGAUCACCCAUGUGAAAACGUACAAGGAUAUGUGUGGAAACCGUACUAUACAGAAGGUGUCUGUC | 94.5 | 87 | – | –
22 | ACAAGAUCAGGAUAUACAUGAGGAUCACCCAUGUUUAUCAAAAAAAAACUUUCUUUAUGUAGAAGGGAUCUUGU | – | – | 13.8 | 13.6
23 | GAAUUCGCAUGAGGAUAUGCACUCAUUUCAUGUGCAGAAGGUAUAUCAUUAGACAUGAGGAUCACCCAUGUAUUGGUCAAUAAC | 17.8 | 14.8 | – | –
24 | UGGUUGUCAGGAUAUUGGGUAUUCAACUUUAGUUUUAUAUUCGAGAAGGGACAUGAGGAUCACCCAUGUUACGU | – | – | 36.2 | 166
25 | GCAGACGUGGUGAGGAUAUGCUCUACCUCGGUAGAGCAGAAGGCACAUGAGGAUCACCCAUGUGACUCCUCAUC | – | – | 18.6 | 19.2
26 | GUCUUAUUACAGAAGGUGUUUUACAUGAGGAUCACCCAUGUUUUAUUGUUUAAAUUUGAUAUUUACAAGGAUAUGUACUAAUCU | 25.1 | 21 | – | –
27 | AAAACUGAAGGAUAUGCCAGGGUGAGAGCUGGUGACGUUUAACAUGAGGAUCACCCAUGUAGAAGGUCAAAACA | – | – | 15.3 | 17
28 | GGCUAGUGAGGAUAUACGUGCAGUCCUCAGUCGCCAGUCGGACAUGAGGAUCACCCAUGUAGAAGGUAUCGGCA | – | – | 35.8 | 38.9
